Data as given in ChEMBL document CHEMBL1131139, “Synthesis and antibacterial activity of ketolides (6-O-methyl-3-oxoerythromycin derivatives): a new class of antibacterials highly potent against macrolide-resistant and -susceptible respiratory pathogens” (1998).
Converted amounts (≈) assume the structure as drawn.

Assays:
Format in all cases: functional
Haemophilus influenzae [1] = assay: In vitro inhibitory activity against Haemophilus influenzae (351CB12)
How it was run: (§1)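 Two-fold agar dilution on Mueller-Hinton agar (pH 7.4). Inoculum from overnight plate cultures suspended in Mueller-Hinton broth, adjusted to 10^9 CFU/mL, diluted 1:200 and spotted by multipoint inoculator at about 10^4 CFU/spot. Plates incubated 37 °C for 20 h. MIC taken as lowest concentration with no visible growth.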

Streptococcus pneumoniae [2] = assay: In vitro inhibitory activity against Streptococcus pneumoniae (032UC1); how it was run: as §1
[3] = system: Staphylococcus epidermidis; assay: In vitro inhibitory activity against Staphylococcus epidermidis (EryRi 012GO11i); how it was run: as §1
Staphylococcus aureus [4] = assay: In vitro inhibitory activity against Staphylococcus aureus (EryRc 011CB20); how it was run: as §1
Streptococcus pneumoniae [5] = assay: In vitro inhibitory activity against Streptococcus pneumoniae (EryRi 030SJ5i); how it was run: as §1
Staphylococcus aureus [6] = assay: In vitro inhibitory activity against Staphylococcus aureus (EryRi 011GO25i); how it was run: as §1
Haemophilus influenzae [7] = assay: In vitro inhibitory activity against Haemophilus influenzae (351HT3); how it was run: as §1
Escherichia coli = assay: In vitro inhibitory activity against Escherichia coli (250 UC5); how it was run: as §1
Streptococcus pneumoniae [8] = assay: In vitro inhibitory activity against Streptococcus pneumoniae (EryRc 030SJ1); how it was run: as §1
Staphylococcus aureus [9] = assay: In vitro inhibitory activity against Staphylococcus aureus (011UC4); how it was run: as §1
Streptococcus pyogenes = assay: In vitro inhibitory activity against Streptococcus pyogenes (02A1UC1); how it was run: as §1

Row | Structure (SMILES) | MIC (Haemophilus influenzae [1]) [µg/mL] | MIC (Streptococcus pneumoniae [2]) [µg/mL] | MIC [3] [µg/mL] | MIC (Staphylococcus aureus [4]) [µg/mL] | MIC (Streptococcus pneumoniae [5]) [µg/mL] | MIC (Staphylococcus aureus [6]) [µg/mL] | MIC (Haemophilus influenzae [7]) [µg/mL] | MIC (Escherichia coli) [µg/mL] | MIC (Streptococcus pneumoniae [8]) [µg/mL] | MIC (Staphylococcus aureus [9]) [µg/mL] | MIC (Streptococcus pyogenes) [µg/mL]
1 | CC[C@H]1OC(=O)[C@H](C)C(=O)[C@H](C)[C@@H](O[C@@H]2O[C@H](C)C[C@H](N(C)C)[C@H]2O)[C@](C)(OC)C[C@@H](C)C(=O)[C@H](C)[C@H]2N(NCCCc3cccc(Cl)c3)C(=O)O[C@]12C | 2.5 (≈ 3.2 µM) | 0.02 (≈ 0.0256 µM) | 0.04 (≈ 0.0513 µM) | 40 (≈ 51.3 µM) | 0.08 (≈ 0.103 µM) | 0.08 (≈ 0.103 µM) | 1.2 (≈ 1.54 µM) | 40 (≈ 51.3 µM) | 2.5 (≈ 3.2 µM) | 0.04 (≈ 0.0513 µM) | 0.02 (≈ 0.0256 µM)
2 | CC[C@H]1OC(=O)[C@H](C)C(=O)[C@H](C)[C@@H](O[C@@H]2O[C@H](C)C[C@H](N(C)C)[C@H]2O)[C@](C)(OC)C[C@@H](C)/C(=N\OC2CCCN(C)C2)[C@H](C)[C@@H](O)[C@]1(C)O (stereo not given in full) | 10 (≈ 14.3 µM) | 0.02 (≈ 0.0286 µM) | 0.6 (≈ 0.857 µM) | 40 (≈ 57.1 µM) | 40 (≈ 57.1 µM) | 0.3 (≈ 0.429 µM) | 10 (≈ 14.3 µM) | 40 (≈ 57.1 µM) | 10 (≈ 14.3 µM) | 0.08 (≈ 0.114 µM) | 0.04 (≈ 0.0571 µM)
3 | CC[C@H]1OC(=O)[C@H](C)C(=O)[C@H](C)[C@@H](O[C@@H]2O[C@H](C)C[C@H](N(C)C)[C@H]2O)[C@](C)(OC)C[C@@H](C)/C(=N\OC2CCCN(CCCC3CCCCC3)C2)[C@H](C)[C@@H](O)[C@]1(C)O (stereo not given in full) | 1.2 (≈ 1.48 µM) | 0.02 (≈ 0.0247 µM) | 5 (≈ 6.17 µM) | 40 (≈ 49.4 µM) | 0.15 (≈ 0.185 µM) | 2.5 (≈ 3.09 µM) | 5 (≈ 6.17 µM) | 40 (≈ 49.4 µM) | 0.6 (≈ 0.741 µM) | 0.15 (≈ 0.185 µM) | 0.04 (≈ 0.0494 µM)
4 | CC[C@H]1OC(=O)[C@H](C)[C@@]2(O)O[C@@](C)(C[C@@H](C)/C(=N\O)[C@H](C)[C@@H](O)[C@]1(C)O)[C@H](O[C@@H]1O[C@H](C)C[C@H](N(C)C)[C@H]1O)[C@H]2C | 10 (≈ 17 µM) | 40 (≈ 67.9 µM) | 40 (≈ 67.9 µM) | 40 (≈ 67.9 µM) | 40 (≈ 67.9 µM) | 40 (≈ 67.9 µM) | 10 (≈ 17 µM) | 40 (≈ 67.9 µM) | 40 (≈ 67.9 µM) | 40 (≈ 67.9 µM) | 40 (≈ 67.9 µM)
5 | CC[C@H]1OC(=O)[C@H](C)C(=O)[C@H](C)[C@@H](O[C@@H]2O[C@H](C)C[C@H](N(C)C)[C@H]2O)[C@](C)(OC)C[C@@H](C)/C(=N\OCCN2CCCCC2)[C@H](C)[C@@H](O)[C@]1(C)O | 20 (≈ 28 µM) | 10 (≈ 14 µM) | 0.6 (≈ 0.84 µM) | 40 (≈ 56 µM) | 40 (≈ 56 µM) | 2.5 (≈ 3.5 µM) | 40 (≈ 56 µM) | 40 (≈ 56 µM) | 20 (≈ 28 µM) | 0.6 (≈ 0.84 µM) | 0.15 (≈ 0.21 µM)
6 | CC[C@H]1OC(=O)[C@H](C)C(=O)[C@H](C)[C@@H](O[C@@H]2O[C@H](C)C[C@H](N(C)C)[C@H]2O)[C@](C)(OC)C[C@@H](C)C(=O)[C@H](C)[C@H]2N(CCOCc3ccccc3)C(=O)O[C@]12C | 0.6 (≈ 0.803 µM) | 0.02 (≈ 0.0268 µM) | 0.15 (≈ 0.201 µM) | 40 (≈ 53.6 µM) | 0.3 (≈ 0.402 µM) | 0.08 (≈ 0.107 µM) | 1.2 (≈ 1.61 µM) | 40 (≈ 53.6 µM) | 5 (≈ 6.69 µM) | 0.04 (≈ 0.0536 µM) | 0.02 (≈ 0.0268 µM)
7 | CC[C@H]1OC(=O)[C@H](C)C(=O)[C@H](C)[C@@H](O[C@@H]2O[C@H](C)C[C@H](N(C)C)[C@H]2O)[C@](C)(OC)C[C@@H](C)C(=O)[C@@H](C)[C@H]2NC(=O)O[C@@]21C | 20 (≈ 32.6 µM) | 0.3 (≈ 0.49 µM) | 40 (≈ 65.3 µM) | 40 (≈ 65.3 µM) | 40 (≈ 65.3 µM) | 40 (≈ 65.3 µM) | 20 (≈ 32.6 µM) | 40 (≈ 65.3 µM) | 40 (≈ 65.3 µM) | 5 (≈ 8.16 µM) | 2.5 (≈ 4.08 µM)

More lines, in order of falling MIC (Haemophilus influenzae [1]), values ahead:

Row | MIC (Haemophilus influenzae [1]) [µg/mL] | MIC (Streptococcus pneumoniae [2]) [µg/mL] | MIC [3] [µg/mL] | MIC (Staphylococcus aureus [4]) [µg/mL] | MIC (Streptococcus pneumoniae [5]) [µg/mL] | MIC (Staphylococcus aureus [6]) [µg/mL] | MIC (Haemophilus influenzae [7]) [µg/mL] | MIC (Escherichia coli) [µg/mL] | MIC (Streptococcus pneumoniae [8]) [µg/mL] | MIC (Staphylococcus aureus [9]) [µg/mL] | MIC (Streptococcus pyogenes) [µg/mL] | Structure (SMILES)
8 | 40 (≈ 54.4 µM) | 0.04 (≈ 0.0544 µM) | 0.6 (≈ 0.816 µM) | 10 (≈ 13.6 µM) | 5 (≈ 6.8 µM) | 0.6 (≈ 0.816 µM) | 40 (≈ 54.4 µM) | 40 (≈ 54.4 µM) | 5 (≈ 6.8 µM) | 0.3 (≈ 0.408 µM) | 0.3 (≈ 0.408 µM) | CC[C@H]1OC(=O)[C@H](C)C(=O)[C@H](C)[C@@H](O[C@@H]2O[C@H](C)C[C@H](N(C)C)[C@H]2O)[C@](C)(OC)C[C@@H](C)/C(=N\OCc2c(C)cc(C)cc2C)[C@H](C)[C@@H](O)[C@]1(C)O
9 | 40 (≈ 54.4 µM) | 0.15 (≈ 0.204 µM) | 5 (≈ 6.79 µM) | 40 (≈ 54.4 µM) | 40 (≈ 54.4 µM) | 5 (≈ 6.79 µM) | 40 (≈ 54.4 µM) | 40 (≈ 54.4 µM) | 40 (≈ 54.4 µM) | 0.6 (≈ 0.815 µM) | 0.6 (≈ 0.815 µM) | CC[C@H]1OC(=O)[C@H](C)C(=O)[C@H](C)[C@@H](O[C@@H]2O[C@H](C)C[C@H](N(C)C)[C@H]2O)[C@](C)(OC)C[C@@H](C)/C(=N\OCCNCc2ccccc2)[C@H](C)[C@@H](O)[C@]1(C)O
10 | 1.2 (≈ 1.45 µM) | 0.02 (≈ 0.0242 µM) | 0.15 (≈ 0.181 µM) | 40 (≈ 48.4 µM) | 0.15 (≈ 0.181 µM) | 0.15 (≈ 0.181 µM) | 0.6 (≈ 0.725 µM) | 40 (≈ 48.4 µM) | 2.5 (≈ 3.02 µM) | 0.04 (≈ 0.0484 µM) | 0.02 (≈ 0.0242 µM) | CC[C@H]1OC(=O)[C@H](C)C(=O)[C@H](C)[C@@H](O[C@@H]2O[C@H](C)C[C@H](N(C)C)[C@H]2O)[C@](C)(OC)C[C@@H](C)C(=O)[C@@H](C)[C@H]2N(NCCCc3ccnc4c(OC)cccc34)C(=O)O[C@]12C
